Experimental data: ChEMBL document CHEMBL1817574, “Development of novel conformation-constrained cytotoxic derivatives of cheliensisin A by embedment of small heterocycles” (Eur J Med Chem, 2011)

Columns and labels:
A549 = assay: Cytotoxicity against human A549 cells after 48 hrs by MTT assay; format: functional, cell-based; settings: A549, 48 h
SK-BR-3 = assay: Cytotoxicity against human SKBR3 cells after 48 hrs by MTT assay; format: functional, cell-based; settings: SK-BR-3, 48 h
PANC-1 = assay: Cytotoxicity against human PANC1 cells after 48 hrs by MTT assay; format: functional, cell-based; settings: PANC-1, 48 h
HL-60 [1] = assay: Cytotoxicity against human HL60 cells after 48 hrs by MTT assay; format: functional, cell-based; settings: HL-60, 48 h
Method in brief: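 Log-phase HL-60 cells were seeded at 1.25 × 10⁵ cells/mL and treated in four replicates across various concentrations for 48 h. MTT (5 mg/mL solution) was then added and incubated a further 4 h. The wells were then solubilised with 10% SDS–5% isobutanol–0.012 mol/L HCl before the colorimetric read-out.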

SMMC-7721 = assay: Cytotoxicity against human SMMC7721 cells after 48 hrs by MTT assay; format: functional, cell-based; settings: SMMC-7721, 48 h
HL-60 [2] = assay: Ratio IC50 for cheliensisin A to compound for human HL60 cells after 48 hrs by MTT assay; format: functional
[3] = Chemical stability of the compound in 0.1 M phosphate buffer at pH 7.0 at 0.1 mg/mL after 12 hrs by HPLC analysis; format: physicochemical; settings: pH 7, 12 h

Stability [3] | Compound | IC50 (A549) | IC50 (SK-BR-3) | IC50 (PANC-1) | IC50 (HL-60 [1]) | IC50 (SMMC-7721) | Ratio IC50 (HL-60 [2])
– | CC(=O)O[C@H]1C=CC(=O)O[C@@H]1[C@H]1N=C(c2ccccc2)O[C@@H]1c1ccccc1 | > 40 µM | > 40 µM | > 40 µM | > 40 µM | > 40 µM | –
– | CC(=O)O[C@H]1C=CC(=O)O[C@@H]1[C@@H]1N=C(c2ccccc2)O[C@@H]1c1ccccc1 | 18.3 µM | 3.65 µM | 12.8 µM | 4.3 µM | 17.7 µM | –
– | CC(=O)O[C@H]1C=CC(=O)O[C@@H]1[C@H]1N=C(Cc2ccccc2)O[C@@H]1c1ccccc1 | > 40 µM | 35.2 µM | > 40 µM | 17.8 µM | > 40 µM | –
– | C/C=C/C1=N[C@@H]([C@H]2OC(=O)C=C[C@@H]2OC(C)=O)[C@@H](c2ccccc2)O1 | 30.7 µM | 2.22 µM | 3.87 µM | 1.26 µM | 14.5 µM | –
– | C/C=C\C1=N[C@H]([C@H]2OC(=O)C=C[C@@H]2OC(C)=O)[C@@H](c2ccccc2)O1 | > 40 µM | > 40 µM | 23 µM | 4.59 µM | 27 µM | –
– | C/C=C/C1=N[C@H]([C@H]2OC(=O)C=C[C@@H]2OC(C)=O)[C@@H](c2ccccc2)O1 | > 40 µM | 18 µM | 24.4 µM | 6.93 µM | > 40 µM | –
Stable | CC(=O)O[C@H]1C=CC(=O)O[C@@H]1[C@@H]1N=C(/C=C/c2ccccc2)O[C@@H]1c1ccccc1 | 18.9 µM | 4.03 µM | 4.1 µM | 0.48 µM | 21 µM | 4
– | CC(=O)O[C@H]1C=CC(=O)O[C@@H]1[C@H]1N=C(/C=C/c2ccccc2)O[C@@H]1c1ccccc1 | 21.9 µM | 23.1 µM | 21.1 µM | 4.05 µM | 24 µM | –
– | CC(=O)O[C@H]1C=CC(=O)O[C@@H]1[C@H]1N=C(C)O[C@@H]1c1ccccc1 | > 40 µM | 7.26 µM | 16.6 µM | 2.52 µM | 16.3 µM | –
– | CC(=O)O[C@H]1C=CC(=O)O[C@@H]1[C@H]1N=C(C(=O)c2ccccc2)O[C@@H]1c1ccccc1 | > 40 µM | > 40 µM | > 40 µM | > 40 µM | > 40 µM | –
Stable | CC(=O)O[C@H]1C=CC(=O)O[C@@H]1c1nc(/C=C/c2ccccc2)oc1-c1ccccc1 | 24.8 µM | 7.36 µM | 7.22 µM | 5.89 µM | 24.6 µM | –
– | C/C=C\c1nc([C@H]2OC(=O)C=C[C@@H]2OC(C)=O)c(-c2ccccc2)o1 | > 40 µM | > 40 µM | > 40 µM | > 40 µM | > 40 µM | –
– | CC(=O)O[C@H]1C=CC(=O)O[C@@H]1c1nc(-c2ccccc2)oc1-c1ccccc1 | 14.7 µM | 12 µM | 13.9 µM | 2.59 µM | 15.7 µM | –
– | CC(=O)O[C@H]1C=CC(=O)O[C@@H]1[C@H](NC(=O)c1ccccc1)[C@H](O)c1ccccc1 | > 40 µM | > 40 µM | > 40 µM | > 40 µM | > 40 µM | –
– | CC(=O)O[C@H]1C=CC(=O)O[C@@H]1[C@@H](NC(=O)Cc1ccccc1)[C@H](O)c1ccccc1 | > 40 µM | 38.8 µM | > 40 µM | 5.19 µM | > 40 µM | –
– | CC(=O)O[C@H]1C=CC(=O)O[C@@H]1[C@@H](NC(=O)/C=C/c1ccccc1)[C@H](O)c1ccccc1 | > 40 µM | > 40 µM | > 40 µM | > 40 µM | > 40 µM | –
Stable | CC(=O)O[C@H]1C=CC(=O)O[C@@H]1/C=C/c1ccccc1 | 38.8 µM | 4.63 µM | 7.95 µM | 2.68 µM | 29 µM | –
– | CC(=O)O[C@H]1C=CC(=O)O[C@@H]1[C@@H](O)[C@@H](Nc1ccccc1)c1ccccc1 | > 40 µM | > 40 µM | > 40 µM | > 40 µM | > 40 µM | –
– | CC(=O)O[C@H]1C=CC(=O)O[C@@H]1[C@@H](O)[C@H](O)c1ccccc1 | > 40 µM | > 40 µM | > 40 µM | > 40 µM | > 40 µM | –
– | CC(=O)O[C@H]1C=CC(=O)O[C@H]1[C@H]1OC(C)(C)O[C@@H]1c1ccccc1 | > 40 µM | > 40 µM | > 40 µM | > 40 µM | > 40 µM | –
– | CC(=O)O[C@H]1C=CC(=O)O[C@H]1[C@H]1OC(=O)O[C@@H]1c1ccccc1 | > 40 µM | > 40 µM | > 40 µM | > 40 µM | > 40 µM | –
Stable | CC(=O)O[C@H]1C=CC(=O)O[C@H]1[C@H]1O[C@@H]1c1ccccc1 [CHELIENSISIN A] | 5.99 µM | 20.3 µM | 25.7 µM | 1.97 µM | 4.7 µM | –
